Data: ChEMBL document CHEMBL5678808, “Human target validation of phosphoinositide 3-kinase (PI3K)β: effects on platelets and insulin sensitivity, using AZD6482 a novel PI3Kβ inhibitor” (J Thromb Haemost, 2012)

Tests used:
[1] = Plasma concentration in Sprague-Dawley rat hyperinsulinemic-euglycemic glucose clamp model at […], iv for 2 mins followed by 50 ug/kg/min, iv for 28 mins; type: ADME, organism-based; conditions: time 30 min
Summary of the method: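 Plasma drug levels were sampled during the drug-infusion clamp period (Clamp2) in anesthetized rats under a human-insulin hyperinsulinemic–euglycemic clamp. I.v. regimens were 1000 μg kg−1 + 50 μg kg min−1 or 6000 μg kg−1 + 300 μg kg min−1; mean ± SEM, n = 4–5/group.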

[2] = Protein binding in rat plasma assessed as unbound fraction; type: ADME, cell-free
[3] = target: Lymphokine-activated killer T-cell-originated protein kinase (Homo sapiens) (UniProt Q96KB5); assay: Inhibition of human PBK at 10 uM relative to control
Rattus norvegicus = assay: Insulin sensitizing activity in Sprague-Dawley rat hyperinsulinemic-euglycemic glucose clamp model assessed as human insulin level during infusion of human insulin at 6000 ug/kg/min, iv for 2 mins followed by 300 ug/kg/min, iv for 28 mins measured during clamp 1 (reference value: 1.7 +/- 0.1 nM); type: functional; conditions: time 30 min, 0.5 h
Summary of the method: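 Anesthetized rats; hyperinsulinemic–euglycemic clamp with human insulin infused. A baseline clamp (Clamp1) was followed by a second clamp (Clamp2) with vehicle or drug i.v. The drug was given as a low dose (1000 μg kg−1 + 50 μg kg min−1) or a high dose (6000 μg kg−1 + 300 μg kg min−1). Steady-state glucose infusion rate for euglycemia was recorded, with plasma glucose, human insulin and total insulin; mean ± SEM, n = 4–5/group.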

[4] = target: Calcium/calmodulin-dependent protein kinase kinase 2 (Homo sapiens) (UniProt Q96RR4); assay: Inhibition of human CAMKKbeta at 10 uM relative to control
Chain of Calcium/calmodulin-dependent protein kinase kinase 2 (Homo sapiens) (Q96RR4 2-588 limits assumed): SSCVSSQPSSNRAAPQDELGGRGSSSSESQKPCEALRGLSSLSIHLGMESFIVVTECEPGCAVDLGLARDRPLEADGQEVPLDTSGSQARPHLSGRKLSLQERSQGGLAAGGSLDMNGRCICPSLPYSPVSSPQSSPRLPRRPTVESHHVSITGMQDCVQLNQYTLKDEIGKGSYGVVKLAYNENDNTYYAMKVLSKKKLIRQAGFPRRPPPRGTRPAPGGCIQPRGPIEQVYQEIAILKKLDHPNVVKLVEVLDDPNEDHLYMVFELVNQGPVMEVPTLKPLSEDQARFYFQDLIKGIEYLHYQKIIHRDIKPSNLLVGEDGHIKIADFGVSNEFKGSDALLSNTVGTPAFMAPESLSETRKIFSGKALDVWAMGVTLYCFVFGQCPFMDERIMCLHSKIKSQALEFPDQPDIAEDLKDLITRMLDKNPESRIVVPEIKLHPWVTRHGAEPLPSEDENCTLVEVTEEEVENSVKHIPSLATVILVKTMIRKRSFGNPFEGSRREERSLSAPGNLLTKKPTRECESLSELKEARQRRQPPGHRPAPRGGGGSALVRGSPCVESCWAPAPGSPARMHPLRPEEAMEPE

Chain of Lymphokine-activated killer T-cell-originated protein kinase (Homo sapiens) (Q96KB5 whole entry, the tested form may be a part): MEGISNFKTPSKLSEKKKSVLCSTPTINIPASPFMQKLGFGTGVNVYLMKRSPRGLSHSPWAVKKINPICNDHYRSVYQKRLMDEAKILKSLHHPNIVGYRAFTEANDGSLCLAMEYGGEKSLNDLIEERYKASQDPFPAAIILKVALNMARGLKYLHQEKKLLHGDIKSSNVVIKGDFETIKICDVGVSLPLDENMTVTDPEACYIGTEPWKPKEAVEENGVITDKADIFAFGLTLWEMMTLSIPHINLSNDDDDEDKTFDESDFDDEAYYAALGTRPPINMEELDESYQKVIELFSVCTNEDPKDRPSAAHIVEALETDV

For Cc1cc([C@@H](C)Nc2ccccc2C(=O)O)c2nc(N3CCOCC3)cc(=O)n2c1 [AZD-6482], the concentration at 0.5 h [1] was 2300 nM, the fraction unbound [2] was 0.11 and the inhibition [3] was 6.9%. The Activity (Rattus norvegicus) was 1.9 nM and the inhibition [4] was 14%.
